Data: PMC3518043 (Biochemistry, 2012)

How the values were obtained:
Type in all cases: binding
[1] = tested on: histone H3 combinatorial peptide library; assay: on-bead 5,000-member combinatorial histone H3 library screen; details: for occurrence of peptides with high methylation at H3K4 (me2/3) / occurrence of peptides with low methylation at H3K4 (K4unmod and K4me): PHD1-2 screen
Summary of the method: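 One-bead-one-peptide H3 combinatorial library (5,000 members) incubated sequentially with GST-tagged PHD fingers, GST-specific primary antibody, biotinylated secondary antibody, then streptavidin-alkaline phosphatase for bead detection.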

[2] = tested on: immobilized histone H3 (1-11); assay: surface plasmon resonance
[3] = tested on: unmodified histone H3 N-terminus (first eleven amino acids); assay: Amplified Luminescent Proximity Homogeneous Assay; details: 10 μM protein, only biotin- or only 6×His-peptide
Summary of the method: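 Recombinant CHD5 PHD constructs and H3 (1-11) peptides carrying either a 6×His tag or biotin were diluted in StabilCoat buffer to final 10 μM protein and 1 μM peptide. Mixtures shaken 30 min at ambient temperature. Donor and acceptor beads added at 15 μg/mL each (working), then shaken 30 min in the dark. Emission read at 570/100 nm with ALPHA filters.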

histone H3 N-terminus = assay: overall signal intensity in histone peptide array / peptide screens; details: both peptide screens; at the same molar concentrations
[4] = tested on: histone H3 tail peptide (1-12); assay: 1H,15N HSQC NMR titration with H3 peptide; details: 0.1 mM 15N-labeled PHD1-2; H3 (1-12)
Summary of the method: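 15N-labelled CHD5 PHD1-2 expressed in E. coli BL21(DE3) pLysS grown in 15NH4Cl minimal medium and induced with 0.5 mM IPTG. GST fusion purified on glutathione agarose and tag cleaved with PreScission protease. Buffer was 20 mM Tris pH 6.8, 150 mM NaCl, 3 mM DTT. 1H,15N HSQC spectra of 0.1 mM protein recorded at 600 MHz with increasing amounts of H3 (1-12) peptide.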

[5] = bivalent binding model (bivalent analyte), pH 7.5

increase in affinity (lower Kd) compared with PHD1 and PHD2 alone ([2]; 1:1 Langmuir model): 4-11 fold | off-rate kd ([2]; 1:1 Langmuir model, biotinylated H3 (1-11) on SA chip, pH 7.5): 0.00348 ± 5e-05 s⁻¹ | slower last off-rate (kd) compared with individual domains ([2]; last off-rate of PHD1-2 vs kd values of individual domains): 5-6 fold | binding events in NMR titration [4]: two distinct binding events
B1: PHD1-2: tandem PHD-fingers of CHD5 (338-468), GST fusion in pGEX-KG; tag cleaved for SPR and NMR (protein)
chain: YETDHQDYCEVCQQGGEIILCDTCPRAYHLVCLDPELEKAPEGKWSCPHCEKEGIQWEPKDDDDEEEEGGCEEEEDDHMEFCRVCKDGGELLCCDACPSSYHLHCLNPPLPEIPNGEWLCPRCTCPPLKGK
modifications: left off: GST, end not stated, kept
occurrence of unmodified lysine-4 among positive beads ([1]; H3K4unmod, MALDI-TOF identification): 44 out of 90 | occurrence of H3T3 phosphorylation among positive beads ([1]; H3T3ph): 0 out of 90 | occurrence of H3T6 phosphorylation among positive beads ([1]; H3T6ph): 0 out of 90 | occurrence of peptides with high methylation at H3K4 (me2/3) ([1]; all peptides): 13% | occurrence of peptides with low methylation at H3K4 (K4unmod and K4me) ([1]; all peptides): 74% | occurrence of peptides with high methylation at H3K4 (me2/3) ([1]; peptides also containing R2me2a or R2me2s): 6% | occurrence of peptides with low methylation at H3K4 (K4unmod and K4me) ([1]; peptides only containing Rme2a/s at H3R2): 91% | ka1 [2, 5]: 324 ± 11 M⁻¹ s⁻¹ | ka2 [2, 5]: 2.9×10^−5 ± 1×10^−6 1/RUs | kd1 [2, 5]: 0.120 ± 0.005 s⁻¹ | kd2 [2, 5]: 0.00218 ± 3e-05 s⁻¹ | ALPHA signal with either functionalized peptide alone [3]: no signal above background | overall signal intensity compared to either domain alone (histone H3 N-terminus): notably higher
